Published values collected from several papers.
Compare with care: the assays were run in different laboratories.
CNR1: Cannabinoid receptor 1 (CNR1, Homo sapiens, UniProt P21554)
Oprm1: Mu-type opioid receptor (Oprm1, Mus musculus, UniProt P42866)
HTR2A: 5-hydroxytryptamine receptor 2A (HTR2A, Homo sapiens, UniProt P28223)

For CCOC(=O)c1ccc(OC(=O)CCCCCN=C(N)N)cc1, the IC50 was 157 nM (Vitamin K-dependent protein C (PROC, Homo sapiens, UniProt P04070); enzyme activity; inhibitor).
CC[C@H](C)[C@@H](C(=O)N1CCC[C@H]1c1nccs1)N(C)C(=O)[C@H](CC(C)C)N(C)C(=O)[C@H](Cc1ccc(OC)cc1)N(C)C(=O)/C=C(\C)OC gave an IC50 of 11600 nM (CNR1; β-arrestin recruitment; antagonist).
With CC(C)(C#N)CCCn1nc(C(=O)NC(C)(C)c2cccc(C(N)=O)c2)c2ccccc21 the Ki was 250 nM (CNR1; ligand displacement; radioligand; cell membranes).
For CC(C)[C@@H](CN1CCc2ccccc2C1)NC(=O)Cc1c[nH]c2ccccc12, the Ki was 1240 nM (Oprm1; ligand displacement; radioligand).
CC[C@H](C)[C@H](NC(=O)[C@H](CCC(=O)O)NC(=O)[C@H](C)NC(=O)[C@H](CCCCN)NC(=O)[C@H](CC(C)C)NC(=O)[C@@H](NC(=O)[C@H](CCC(=O)O)NC(=O)[C@@H](NC(=O)[C@H](CCC(=O)O)NC(=O)[C@H](CC(=O)O)NC(=O)[C@H](C)NC(=O)[C@@H](NC(=O)[C@@H](NC(=O)[C@H](C)NC(=O)[C@H](C)NC(=O)CCNC(=O)[C@@H](N)CCCCNC(=O)CCCC[C@@H]1SC[C@@H]2NC(=O)N[C@@H]21)C(C)C)[C@@H](C)O)[C@@H](C)O)C(C)C)C(=O)N[C@@H](CO)C(=O)N[C@@H](CCCCN)C(=O)N[C@@H](C)C(=O)N[C@H](C(=O)N[C@@H](CCCCN)C(=O)N[C@@H](CCC(N)=O)C(=O)N[C@H](C(=O)N[C@@H](CCC(N)=O)C(=O)N[C@@H](CCC(=O)O)C(=O)N[C@@H](CCC(=O)O)C(=O)N[C@@H](CC(=O)O)C(=O)N1CCC[C@H]1C(=O)N[C@@H](CC(N)=O)C(N)=O)C(C)C)C(C)C gave a Kd of 4600 nM (Myc proto-oncogene protein (MYC, Homo sapiens, UniProt P01106); binding; BLI).
The EC50 of CCCCCc1ccccc1C/C=C\C/C=C\C/C=C\CCCC(=O)N[C@H](C)CO is reported as 3440 nM (CNR1; β-arrestin recruitment; agonist).
With COc1cc2c(cc1OC)CN(CCc1ccc(NC(=O)c3cccc4c(=O)c5cccc(OC)c5[nH]c34)cc1)CC2 the Ki was greater than 10000 nM (Histamine H4 receptor (HRH4, Homo sapiens, UniProt Q9H3N8); cell-free assay).
With Cc1c(CC(=O)N[C@@H](CN2CCc3ccccc3C2)C(C)C)cccc1[N+](=O)[O-] the Ki was 150 nM (Oprm1; ligand displacement; radioligand).
CC(C)(NC(=O)c1nn(CCCCC(F)(F)F)c2ccccc12)c1cccc(C(N)=O)c1 has a Ki of 210 nM (CNR1; ligand displacement; radioligand; cell membranes).
For COc1cc2c3c(c1OC)-c1c(OC)ccc(Br)c1CC3N(C)CC2 (centres unmarked), the Ki was 373 nM (HTR2A; cell-free assay; radioligand).
With O=C(O)Cn1c(=O)n(Cc2ccc(Br)cc2F)c(=O)c2ccc(Cl)cc21 the Kd was 2680 nM (Fatty acid-binding protein, intestinal (Homo sapiens, UniProt P12104, T55A); ligand displacement; fluorescence).
c1cncc([C@@H]2CCCN2)c1 gave a Ki of 334 nM (Neuronal acetylcholine receptor; alpha4/beta2 (Rattus norvegicus, UniProt P09483+P12390); cell-free assay; radioligand).
With CCCCC/C=C\[C@H](C)/C=C\C/C=C\Cc1ccccc1CCCC(=O)N[C@H](C)CO the EC50 was 1610 nM (CNR1; cAMP; agonist).
CC(C)[C@H](CN1CCc2ccccc2C1)NC(=O)c1cccc(-c2cccc(O)c2)c1 has a Ki of 3100 nM (Oprm1; ligand displacement; radioligand).
With CC(C)(NC(=O)c1nn(CCCCC#N)c2ccccc12)c1cccc(C(N)=O)c1 the Ki was 460 nM (CNR1; ligand displacement; radioligand; cell membranes).
The EC50 of CCCCC/C=C\C/C=C\C/C=C\Cc1ccccc1CCCC(=O)N[C@H](C)CO is reported as 607 nM (CNR1; β-arrestin recruitment; agonist).
O=c1c2cc(Cl)ccc2[nH]c(=S)n1Cc1cccnc1 has an IC50 of 2600 nM (HTR2A; cell-free assay).
